Assay results from ChEMBL document CHEMBL1153938, “Synthesis of hydroxypyrone- and hydroxythiopyrone-based matrix metalloproteinase inhibitors: developing a structure-activity relationship” (Bioorg Med Chem Lett, 2009).

Experiments:
[1] = biological target: T1, Interstitial collagenase (Homo sapiens) (UniProt P03956); experiment: Inhibition of human MMP1 catalytic domain at 50 uM after 1 hr by fluorescent substrate assay
T1 sequence (whole entry): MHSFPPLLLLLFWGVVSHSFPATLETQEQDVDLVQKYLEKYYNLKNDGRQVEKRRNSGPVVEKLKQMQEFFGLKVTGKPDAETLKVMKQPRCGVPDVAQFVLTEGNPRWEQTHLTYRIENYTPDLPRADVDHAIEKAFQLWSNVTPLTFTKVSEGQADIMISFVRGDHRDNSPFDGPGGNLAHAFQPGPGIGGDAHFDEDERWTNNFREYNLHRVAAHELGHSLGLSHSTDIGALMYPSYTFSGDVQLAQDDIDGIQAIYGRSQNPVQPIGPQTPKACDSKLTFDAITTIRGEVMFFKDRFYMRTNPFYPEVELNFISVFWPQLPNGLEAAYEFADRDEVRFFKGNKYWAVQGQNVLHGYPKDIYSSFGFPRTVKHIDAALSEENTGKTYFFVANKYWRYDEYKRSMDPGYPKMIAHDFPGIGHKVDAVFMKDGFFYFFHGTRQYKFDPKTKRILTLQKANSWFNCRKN
How it was run: (§1)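 Single-concentration screen: each inhibitor tested at 50 µM against recombinant human MMP catalytic domain (MMP-1, MMP-2 or MMP-3) in a fluorescent substrate assay, with activity reported as percent inhibition.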

[2] = biological target: T2, 72 kDa type IV collagenase (Homo sapiens, UniProt P08253); experiment: Inhibition of human MMP2 catalytic domain at 50 uM after 1 hr by fluorescent substrate assay; how it was run: as §1
Target sequence in this assay (P08253 110-660 limits assumed): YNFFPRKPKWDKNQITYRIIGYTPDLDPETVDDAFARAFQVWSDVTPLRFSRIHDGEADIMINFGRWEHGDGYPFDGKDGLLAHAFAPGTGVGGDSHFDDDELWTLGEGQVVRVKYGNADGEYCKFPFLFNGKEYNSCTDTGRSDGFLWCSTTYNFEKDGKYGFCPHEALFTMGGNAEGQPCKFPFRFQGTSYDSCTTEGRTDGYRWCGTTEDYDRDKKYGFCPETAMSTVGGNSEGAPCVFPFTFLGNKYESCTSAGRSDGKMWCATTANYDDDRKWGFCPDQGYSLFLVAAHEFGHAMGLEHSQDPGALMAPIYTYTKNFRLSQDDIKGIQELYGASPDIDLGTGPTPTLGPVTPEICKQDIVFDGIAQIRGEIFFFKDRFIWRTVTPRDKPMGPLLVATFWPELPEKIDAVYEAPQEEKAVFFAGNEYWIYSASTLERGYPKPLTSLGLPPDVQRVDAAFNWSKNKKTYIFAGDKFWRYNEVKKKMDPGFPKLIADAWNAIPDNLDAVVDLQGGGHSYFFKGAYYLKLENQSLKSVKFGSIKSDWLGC

Stromelysin-1 [3] = biological target: T3, Stromelysin-1 (Homo sapiens, UniProt P08254); experiment: Inhibition of human MMP3 catalytic domain at 50 uM after 1 hr by fluorescent substrate assay; how it was run: as §1
Stromelysin-1 [4] = biological target: T3, Stromelysin-1; experiment: Inhibition of human MMP3 catalytic domain by fluorescent substrate assay
How it was run: (§2)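 IC50 against human MMP catalytic domain (MMP-1, MMP-2 or MMP-3) from a fluorescent substrate assay. It was determined only for inhibitors showing relatively strong inhibition in the 50 µM screen.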

[5] = biological target: T2, 72 kDa type IV collagenase; experiment: Inhibition of human MMP2 catalytic domain by fluorescent substrate assay; how it was run: as §2
Target sequence in this assay (P08253 whole entry, the tested form may be a part): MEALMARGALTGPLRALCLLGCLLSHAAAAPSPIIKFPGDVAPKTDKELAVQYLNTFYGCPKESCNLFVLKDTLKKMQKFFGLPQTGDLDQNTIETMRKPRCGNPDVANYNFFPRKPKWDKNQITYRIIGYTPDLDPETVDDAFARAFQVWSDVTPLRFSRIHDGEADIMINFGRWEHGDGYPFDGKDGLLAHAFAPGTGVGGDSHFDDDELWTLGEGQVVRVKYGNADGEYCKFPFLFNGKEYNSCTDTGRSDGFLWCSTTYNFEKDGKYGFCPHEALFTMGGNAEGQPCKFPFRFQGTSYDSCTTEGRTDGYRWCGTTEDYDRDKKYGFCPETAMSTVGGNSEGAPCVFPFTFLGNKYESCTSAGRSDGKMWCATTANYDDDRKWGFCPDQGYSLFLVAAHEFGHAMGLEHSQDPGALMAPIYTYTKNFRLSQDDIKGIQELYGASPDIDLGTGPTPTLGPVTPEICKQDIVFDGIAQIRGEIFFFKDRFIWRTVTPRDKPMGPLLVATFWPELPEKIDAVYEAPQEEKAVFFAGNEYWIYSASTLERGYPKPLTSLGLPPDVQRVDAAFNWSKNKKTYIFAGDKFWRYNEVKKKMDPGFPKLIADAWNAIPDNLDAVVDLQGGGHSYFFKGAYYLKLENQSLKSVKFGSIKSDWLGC

Interstitial collagenase = biological target: T4, Interstitial collagenase (Homo sapiens, UniProt P03956); experiment: Inhibition of human MMP1 catalytic domain by fluorescent substrate assay; how it was run: as §2
T4 sequence (P03956 whole entry): T1 sequence (whole entry)

T3 sequence (P08254 whole entry, the tested form may be a part): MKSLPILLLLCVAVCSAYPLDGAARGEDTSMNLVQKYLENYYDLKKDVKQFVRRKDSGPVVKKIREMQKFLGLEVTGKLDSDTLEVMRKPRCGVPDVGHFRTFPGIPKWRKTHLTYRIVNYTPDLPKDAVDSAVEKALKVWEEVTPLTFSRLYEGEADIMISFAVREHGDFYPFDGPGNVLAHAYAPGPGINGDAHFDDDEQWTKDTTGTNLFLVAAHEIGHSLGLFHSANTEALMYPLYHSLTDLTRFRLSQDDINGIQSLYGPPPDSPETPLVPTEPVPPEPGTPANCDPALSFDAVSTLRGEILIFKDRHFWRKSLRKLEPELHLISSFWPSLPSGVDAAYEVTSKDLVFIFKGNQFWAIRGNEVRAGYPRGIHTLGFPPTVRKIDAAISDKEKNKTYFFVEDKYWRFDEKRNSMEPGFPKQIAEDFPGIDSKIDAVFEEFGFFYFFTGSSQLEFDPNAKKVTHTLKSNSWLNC

| inhibition [1] | inhibition [2] | inhibition (Stromelysin-1 [3]) | IC50 (Stromelysin-1 [4]) | IC50 [5] | IC50 (Interstitial collagenase) | SMILES |
| --- | --- | --- | --- | --- | --- | --- |
| 16% | 11% | 22% |  |  |  | COc1ccc(CNC(=O)c2cc(=O)c(O)co2)cc1 |
| 49% | 69% | 36% |  | 30 µM |  | COc1ccc(CNC(=O)c2c(C)occ(O)c2=S)cc1 |
| 29% | 26% | 93% |  |  |  | COc1ccc(CNC(=O)c2oc(C)cc(=O)c2O)cc1 |
| 6% | 63% | 4% |  | 37.7 µM |  | Cc1cc(=O)c(O)c(CNCc2ccc(-c3ccccc3)cc2)o1 |
| 13% | 18% | < 1% |  |  |  | CCOC(=O)c1c(C)oc(CNCc2ccc(-c3ccccc3)cc2)c(O)c1=O |
| 18% | 24% | 32% |  |  |  | COc1ccc(CNC(=O)c2c(C)oc(CO)c(O)c2=O)cc1 |
| 12% | 14% | 44% |  |  |  | O=C(NCc1ccc(-c2ccccc2)cc1)c1cc(=O)c(O)co1 |

More lines, now with the values behind:

| SMILES | inhibition [1] | inhibition [2] | inhibition (Stromelysin-1 [3]) | IC50 (Stromelysin-1 [4]) | IC50 [5] | IC50 (Interstitial collagenase) |
| --- | --- | --- | --- | --- | --- | --- |
| Cc1cc(=O)c(O)c(COCc2ccc(-c3ccccc3)cc2)o1 | 21% | 15% | 26% |  |  |  |
| Cc1cc(=O)c(O)c(C(=O)NCc2ccc(O)cc2)o1 | 66% | 25% | 94% | 3.7 µM |  |  |
| Cc1occ(O)c(=O)c1C(=O)NCc1ccc(-c2ccccc2)cc1 | 15% | 21% | 28% |  |  |  |
| COc1ccc(CNC(=O)c2cc(=S)c(O)co2)cc1 | 31% | 85% | 91% | 13.9 µM |  |  |
| COc1ccc(CNC(=O)c2oc(C)cc(=S)c2O)cc1 | 70% | 94% | 97% | 16.4 µM | 19 µM | 30 µM |
| Cc1cc(=S)c(O)c(C(=O)NCc2ccc(-c3ccccc3)cc2)o1 |  |  |  | 5.6 µM |  |  |
| Cc1occ(O)c(=S)c1C(=O)NCc1ccc(-c2ccccc2)cc1 | 52% | 94% | 45% |  | 23 µM |  |
| COc1ccc(CNC(=O)c2c(C)occ(O)c2=O)cc1 | 15% | 33% | 18% |  |  |  |
| Cc1occ(O)c(=O)c1C(=O)NCc1ccc(O)cc1 | 17% | 24% | 32% |  |  |  |
| Cc1cc(=O)c(O)c(C(=O)NCc2ccc(-c3ccccc3)cc2)o1 |  |  |  |  |  | > 50 µM |
| O=C(NCc1ccc(-c2ccccc2)cc1)c1cc(=S)c(O)co1 | 62% | 98% | 91% | 13.3 µM | 14.4 µM | 44 µM |
